Results on 4 molecules are retold here after ChEMBL document CHEMBL1671808, “Brassinin oxidase mediated transformation of the phytoalexin brassinin: structure of the elusive co-product, deuterium isotope effect and stereoselectivity” (2011).

Molecules are shown by their SMILES. “And” between values parts separate entries of the source, which are not always exact repeats. Equal values may be shown once. The source made the active and inactive calls. The calls are words filed in the database; no cut-off is given here.

For test [1], the system named is Plenodomus lingam. The test can be described thus: Inhibition of Leptosphaeria maculans BoLm assessed as conversion of brassinin to indole-3-carboxaldehyde at 0.60 mM. In short, it runs like this:
(§1)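 Initial-velocity assays with purified BOLm: product added at fixed 0.30 or 0.60 mM, brassinin varied 0.05–0.30 mM at saturating PMS (1 mM); also PMS varied […] with brassinin fixed at 0.05, 0.10 or 0.15 mM; standard DEA pH 8.2 assay, HPLC quantitation.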

In test [2] the test system is Plenodomus lingam. In words: Antifungal activity against Leptosphaeria maculans isolate BJ 125 assessed as growth inhibition at 0.50 mM relative to control. The format is functional. On the set-up: scale not given: the % may be the effect or the level left. The method in brief: (§2)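 Mycelial growth inhibition of L. maculans isolate BJ 125 tested at 0.50, 0.25 and 0.12 mM; growth compared with control cultures grown without compound under otherwise identical conditions.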

Test [3] deals with Plenodomus lingam. The test can be described thus: Antifungal activity against Leptosphaeria maculans isolate BJ 125 assessed as growth inhibition. The format is functional. On the set-up: scale not given: the % may be the effect or the level left. In short, it runs like this: as §2
For test [4], the system named is Plenodomus lingam. The test can be described thus: Activity of Leptosphaeria maculans BoLm relative to Brassinin. The conditions noted are these: tested as the 2H-labelled form.
The subject of test [5] is Plenodomus lingam. The test can be described thus: Activity of Leptosphaeria maculans BoLm in presence of H218O relative to Brassinin. The settings on record: tested as the 2H-labelled form.
For test [6], the system named is Plenodomus lingam. The test can be described thus: Activity of Leptosphaeria maculans BoLm. The method in brief:
(§3)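 BOLm purified from 3-phenylindole-induced L. maculans BJ-125 liquid cultures. Assay buffer: 20 mM DEA pH 8.2, 1.0 mM DTT, 0.1% Triton X-100, with 1.0 mM PMS as electron acceptor, which is saturating. Substrate was varied over 0.05–1.0 mM for brassinin or 0.05–2.8 mM for the carbamate. Reactions ran 20 min at 20 °C and were stopped and extracted with EtOAc. Indole-3-carboxaldehyde was quantified by HPLC-DAD against calibration curves. kcat and Km were taken from saturation curves. Four independent experiments.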

For test [7], the system named is Plenodomus lingam. In words: Ratio of kcat to Km for Leptosphaeria maculans BoLm. The method in brief: as §3
Test [8] deals with Plenodomus lingam. In words: Activity of Leptosphaeria maculans BoLm at 0.05 to 1.0 mM. In short, it runs like this: as §3
For test [9], the system named is Plenodomus lingam. The test can be described thus: Selectivity ratio of compound to dideuterated brassinin for Leptosphaeria maculans BoLm activity. In short, it runs like this:
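Kinetic isotope effect = (kcat/Km)H / (kcat/Km)D. Purified BOLm at pH 8.2 with saturating PMS (1.0 mM), 20 °C, 20 min. Substrate was varied over 0.05–1.0 mM (brassinin series) or 0.05–2.8 mM (carbamate series), comparing natural-abundance and deuterated substrates. Product was quantified by HPLC. Four independent experiments.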

Test [10] concerns Plenodomus lingam. In words: Activity of Leptosphaeria maculans BoLm in presence of BUT reagent relative to control. The method in brief: (§4)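 Purified BOLm was incubated in a reaction buffer with each modifier: BUT 10 mM, EAM 2.5 mM, NAI 2.5 mM or DEPC 2.5 mM in 100 mM phosphate pH 7.5; IAA 2.5 mM in 100 mM MES pH 6.0; PMSF 2.5 mM in 100 mM phosphate pH 8.1. Residual activity was then read in the standard brassinin/PMS HPLC assay. Result is specific activity as a percentage of untreated enzyme.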

In test [11] the test system is Plenodomus lingam. The test can be described thus: Activity of Leptosphaeria maculans BoLm in presence of EAM reagent relative to control. The method in brief: as §4
For test [12], the system named is Plenodomus lingam. The test can be described thus: Activity of Leptosphaeria maculans BoLm in presence of NAI reagent relative to control. In short, it runs like this:
as §4

The subject of test [13] is Plenodomus lingam. In words: Activity of Leptosphaeria maculans BoLm in presence of DEPC reagent relative to control. In short, it runs like this:
as §4

Test [14] deals with Plenodomus lingam. In words: Activity of Leptosphaeria maculans BoLm in presence of WRK reagent relative to control. The method in brief:
(§5)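 Purified BOLm was treated with the carboxyl-specific reagent (WRK or EDC, 5–50 mM) in 100 mM MES pH 6.0 at 20 °C. Aliquots taken at time intervals were assayed for residual activity in the standard brassinin/PMS HPLC assay. Activity is given as a percentage of untreated enzyme. For WRK, kobs came from ln residual activity versus time, and K_I and k2 from 1/kobs versus 1/[WRK].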

Test [15] relates to Plenodomus lingam. The test can be described thus: Activity of Leptosphaeria maculans BoLm in presence of EDC reagent relative to control. The method in brief: as §5
The test system of test [16] is Plenodomus lingam. In words: Activity of Leptosphaeria maculans BoLm in presence of IAA reagent relative to control. The method in brief:
as §4

Test [17] relates to Plenodomus lingam. The test can be described thus: Activity of Leptosphaeria maculans BoLm in presence of PMSF reagent relative to control. The method in brief:
as §4

For test [18], the system named is Plenodomus lingam. The test can be described thus: Inhibition of Leptosphaeria maculans BoLm assessed as conversion of brassinin to indole-3-carboxaldehyde at 0.30 mM. In short, it runs like this:
as §1

For test [19], the system named is Plenodomus lingam. The test can be described thus: Activity of Leptosphaeria maculans BoLm at 0.05 to 2.8 mM. The method in brief:
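Purified BOLm from 3-phenylindole-induced L. maculans BJ-125 cultures; substrate varied 0.05–2.8 mM with saturating PMS (1.0 mM) in 20 mM DEA pH 8.2, 1 mM DTT, 0.1% Triton X-100; 20 °C, 20 min; EtOAc extraction, HPLC-DAD quantitation of indole-3-carboxaldehyde against calibration curves; kcat, Km from saturation curves; four independent experiments.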

In test [20] the test system is Plenodomus lingam. In words: Ratio of kcat to Km for Leptosphaeria maculans BoLm to ratio of kcat to Km for Leptosphaeria maculans BoLm with the deuterated substrate. The settings on record: tested as the 2H-labelled form.

Regarding `CSC(N)=S`, the inhibition result in the test with Plenodomus lingam [1] is “inactive”. For the same molecule, the Activity with Plenodomus lingam [2] and in the test on Plenodomus lingam [3] was 18% in each case.
As for `CSC(=S)NCc1c[nH]c2ccccc12`, the Activity in the test on Plenodomus lingam [4] was 26%; in the test on Plenodomus lingam [5], 23%; in the test with Plenodomus lingam [10], 95%; in the test with Plenodomus lingam [11], 97%; in the test with Plenodomus lingam [12], 111%; in the test with Plenodomus lingam [13], 103%. In addition, the Activity with Plenodomus lingam [14] came out at 17%; with Plenodomus lingam [15], 38%; with Plenodomus lingam [16], 106%; with Plenodomus lingam [17], 108%. The Km is 96 µM in the test with Plenodomus lingam [6]; 151 µM and 94 µM and 96 µM with Plenodomus lingam [6] (tested as the 2H-labelled form). The kcat with Plenodomus lingam [6] (tested as the 2H-labelled form) was 0.84 s⁻¹ and 0.47 s⁻¹; in the test with Plenodomus lingam [8] it was 0.95 s⁻¹; with Plenodomus lingam [8] (tested as the 2H-labelled form), 0.28 s⁻¹. For the same molecule, the kcat/Km with Plenodomus lingam [7] stood at 9900 M⁻¹ s⁻¹. In the test with Plenodomus lingam [9], the Ratio came out at 4.
In the case of `O=Cc1c[nH]c2ccccc12`, the inhibition result in the test on Plenodomus lingam [18] is “inactive”.
Consider `COC(=O)NCc1c[nH]c2ccccc12`, for which the Km came out at 622 µM with Plenodomus lingam [6] and 501 µM with Plenodomus lingam [6] (tested as the 2H-labelled form). Besides, the results for the kcat/Km with Plenodomus lingam [7] and in the test with Plenodomus lingam [7] (tested as the 2H-labelled form) were 9040 M⁻¹ s⁻¹ and 2300 M⁻¹ s⁻¹, respectively. Further, the values for the kcat with Plenodomus lingam [19] and with Plenodomus lingam [19] (tested as the 2H-labelled form) were 5.62 s⁻¹ and 1.15 s⁻¹, respectively. Besides, in the test on Plenodomus lingam [20], the Ratio is 3.9.

Broadly, the Km is the concentration of substrate that gives half-maximal velocity. The term kcat denotes the maximal rate divided by the concentration of active sites. A word on the kcat/Km: it is the turnover number divided by the Michaelis constant.
